Test results from ChEMBL document CHEMBL4840327, “Identification and structure-activity relationship exploration of uracil-based benzoic acid and ester derivatives as novel dipeptidyl Peptidase-4 inhibitors for the treatment of type 2 diabetes mellitus” (Eur J Med Chem, 2021).

Assays:
[1] = target: Dipeptidyl peptidase 8 (Homo sapiens, UniProt Q6V1X1); assay: Inhibition of human recombinant DPP8 using Gly-Pro-AMC as substrate preincubated for 15 mins followed by substrate addition and measured for 20 mins by fluorescence based microplate reader assay
[2] = target: Dipeptidyl peptidase 9 (Homo sapiens, UniProt Q86TI2); assay: Inhibition of human recombinant DPP9 using Gly-Pro-AMC as substrate preincubated for 15 mins followed by substrate addition and measured for 20 mins by fluorescence based microplate reader assay
[3] = target: Dipeptidyl peptidase 4 (Homo sapiens, UniProt P27487); assay: Inhibition of human recombinant DPP4 using Gly-Pro-AMC as substrate preincubated for 15 mins followed by substrate addition and measured for 20 mins by fluorescence based microplate reader assay
[4] = system: Mus musculus; assay: Hypoglycemic activity in ICR mouse assessed as reduction in glucose secretion at 10 mg/kg, po via gavage administered as single dose pretreated with compound followed by glucose challenge measured after 120 mins relative to control; type: functional; set-up: scale not given: the % may be the effect or the level left; conditions: 2 h
In short: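 Male ICR mice (6–7 weeks), overnight fasted, n = 8/group. Single gavage dose in water (vehicle: water). Tail-tip blood glucose by glucometer. Oral glucose 3 g/kg given 60 min after treatment (t = 0), and readings taken up to 120 min.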

[5] = system: Mus musculus; assay: Antidiabetic activity in C57BL/6 db/db mouse assessed as reduction in blood glucose AUC (0 to 120 mins) at 10 mg/kg, po administered once daily for 4 weeks followed by 12 hrs fasting and subsequent glucose challenge and measured up to 120 mins by glucometer relative to control; type: functional; set-up: scale not given: the % may be the effect or the level left
In short: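 Male db/db mice (10 weeks old), grouped by nonfasting and 12 h fasting glucose and body weight, n = 8 per group, lean littermates as lean control. Oral dosing in water once daily for 4 weeks. Then 12 h fast, oral glucose 1.5 g/kg, glucometer readings at 0, 15, 30, 60 and 120 min.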

[6] = target: Dipeptidyl peptidase 4 (Rattus norvegicus) (UniProt P14740); assay: In vivo inhibition of DPP4 in Sprague-Dawley rat plasma at 10 mg/kg, po via gavage using Gly-Pro-AMC as substrate measured after 24 hrs relative to control; type: functional, organism-based
In short: (§1)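 Male SD rats (n = 3/group), fasted overnight, gavaged with 10 mg/kg in distilled water or vehicle. Heparinized orbital blood taken at 0–48 h; plasma stored −20 °C. Plasma mixed with 125 µM Gly-Pro-AMC in 100 mM HEPES pH 7.5, 0.1 mg/mL BSA; AMC release followed 10 min at 37 °C (ex 360/em 460 nm). Rate expressed as % of vehicle-sample rate.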

[7] = system: Mus musculus; assay: Hypoglycemic activity in overnight fasted C57BL/6 db/db mouse reduction in blood glucose AUC (0 to 120 mins) at 10 mg/kg, po pretreated with compound for 30 mins followed by oral glucose challenge and measured up to 120 mins by glucometer relative to control; type: functional; set-up: scale not given: the % may be the effect or the level left; conditions: time min <=150
In short: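 Male C57BL/6 db/db mice (6–8 weeks, 22 ± 2 g), overnight fasted, n = 6 per group. Oral dosing in water (vehicle: water), then oral glucose 2 g/kg 30 min later. Tail-bleed glucose by glucometer predose and at 0, 15, 30, 60 and 120 min after the load.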

[8] = target: Dipeptidyl peptidase 4 (Rattus norvegicus) (UniProt P14740); assay: In vivo inhibition of DPP4 in Sprague-Dawley rat plasma at 10 mg/kg, po via gavage using Gly-Pro-AMC as substrate measured after 30 mins relative to control; type: functional, organism-based; in short: as §1
[9] = Metabolic stability in ICR mouse liver microsomes assessed as parent compound remaining at 0.1 uM incubated for 60 mins in presence of NADPH by LC-MS/MS analysis; type: ADME, Microsome; conditions: read-out: Stability
In short: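 ICR mouse liver microsomes (1 mg/mL) in 100 mM Tris pH 7.4 with 10 mM MgCl2, preincubated 5 min at 37 °C. Incubated 0–60 min at 37 °C with compound at 0.1 µM final. Quench with ice-cold methanol with 0.5% formic acid, centrifuge, LC-MS/MS. No-microsome controls run; all in duplicate.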

[10] = AUC (0 to infinity) in Sprague-Dawley rat at 10 mg/kg, po measured after 48 hrs by LC-MS/MS analysis; type: ADME, organism-based; set-up: route oral, dose 10 mg/kg, time 48 hrs; conditions: in vivo
[11] = Tmax in Sprague-Dawley rat at 10 mg/kg, po measured after 48 hrs by LC-MS/MS analysis; type: ADME, organism-based; conditions: in vivo
[12] = Metabolic stability in Sprague-Dawley rat plasma assessed as parent compound remaining at 1 uM incubated for 120 mins by LC-MS/MS analysis; type: ADME, cell-free; conditions: read-out: Stability
In short: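 SD rat plasma incubated with compound for 120 min. Supernatant analysed by LC-MS/MS; remaining % = (C120/C0) × 100. Values come from two independent experiments.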

[13] = Cmax in Sprague-Dawley rat at 10 mg/kg, po measured after 48 hrs by LC-MS/MS analysis; type: ADME, organism-based; set-up: route oral, dose 10 mg/kg, time 48 hrs; conditions: in vivo
[14] = Half life in Sprague-Dawley rat at 10 mg/kg, po measured after 48 hrs by LC-MS/MS analysis; type: ADME, organism-based; conditions: in vivo
[15] = Clearance in Sprague-Dawley rat at 10 mg/kg, po measured after 48 hrs by LC-MS/MS analysis; type: ADME, organism-based; conditions: in vivo
[16] = Cytotoxicity against human L02 cells assessed as cell viability up to 100 uM measured after 48 hrs by MTT assay relative to control; type: cell-based; conditions: read-out: Activity
In short: (§2)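 Log-phase hepatic LO2 cells seeded at 1 × 10^4 cells/well and exposed to compound or vehicle for 48 h. MTT (5 mg/mL in PBS) added for 4 h at 37 °C, 5% CO2; formazan dissolved in DMSO, absorbance read at 490 nm. Viability given as % of vehicle control; mean ± SD, n = 5.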

[17] = target: Dipeptidyl peptidase 4 (Rattus norvegicus) (UniProt P14740); assay: In vivo inhibition of DPP4 in Sprague-Dawley rat plasma at 10 mg/kg, po via gavage using Gly-Pro-AMC as substrate measured after 12 hrs relative to control; type: functional, organism-based; in short: as §1
[18] = Cmax in Sprague-Dawley rat at 3 mg/kg, iv measured after 48 hrs by LC-MS/MS analysis; type: ADME, organism-based; set-up: route intravenous, dose 3 mg/kg, time 48 hrs; conditions: in vivo
[19] = Half life in Sprague-Dawley rat at 3 mg/kg, iv measured after 48 hrs by LC-MS/MS analysis; type: ADME, organism-based; conditions: in vivo
[20] = Clearance in Sprague-Dawley rat at 3 mg/kg, iv measured after 48 hrs by LC-MS/MS analysis; type: ADME, organism-based; conditions: in vivo
[21] = AUC (0 to infinity) in Sprague-Dawley rat at 3 mg/kg, iv measured after 48 hrs by LC-MS/MS analysis; type: ADME, organism-based; set-up: route intravenous, time 48 hrs, dose 3 mg/kg; conditions: in vivo
[22] = Cytotoxicity against human L02 cells assessed as cell viability at 20 uM measured after 48 hrs by MTT assay relative to control; type: cell-based; conditions: read-out: Activity; in short: as §2

Dipeptidyl peptidase 8, sequence (Q6V1X1 whole entry): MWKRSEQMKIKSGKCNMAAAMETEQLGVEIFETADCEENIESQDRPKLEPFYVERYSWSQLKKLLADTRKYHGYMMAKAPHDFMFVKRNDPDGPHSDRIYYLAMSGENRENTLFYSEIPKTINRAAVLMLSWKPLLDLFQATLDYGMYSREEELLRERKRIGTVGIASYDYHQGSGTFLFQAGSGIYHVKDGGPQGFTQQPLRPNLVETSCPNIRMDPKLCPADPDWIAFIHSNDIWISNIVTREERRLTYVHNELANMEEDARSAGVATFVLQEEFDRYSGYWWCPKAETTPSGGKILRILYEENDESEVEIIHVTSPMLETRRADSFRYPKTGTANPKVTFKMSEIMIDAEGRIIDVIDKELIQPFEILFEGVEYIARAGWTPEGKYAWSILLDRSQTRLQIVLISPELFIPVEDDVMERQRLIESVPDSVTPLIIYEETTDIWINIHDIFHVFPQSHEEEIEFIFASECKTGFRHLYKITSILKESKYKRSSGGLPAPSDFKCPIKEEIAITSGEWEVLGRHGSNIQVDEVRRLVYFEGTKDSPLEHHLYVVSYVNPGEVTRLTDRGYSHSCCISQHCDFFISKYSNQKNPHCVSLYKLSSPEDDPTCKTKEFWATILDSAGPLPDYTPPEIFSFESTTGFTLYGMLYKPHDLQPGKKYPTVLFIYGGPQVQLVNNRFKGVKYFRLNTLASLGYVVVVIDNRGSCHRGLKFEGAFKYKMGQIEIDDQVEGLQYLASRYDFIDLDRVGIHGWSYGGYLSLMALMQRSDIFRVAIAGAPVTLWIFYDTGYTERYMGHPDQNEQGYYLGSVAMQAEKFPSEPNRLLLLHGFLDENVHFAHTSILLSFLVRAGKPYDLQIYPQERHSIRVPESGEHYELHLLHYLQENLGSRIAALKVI
Dipeptidyl peptidase 4 (Rattus norvegicus), sequence (P14740 whole entry, looked up): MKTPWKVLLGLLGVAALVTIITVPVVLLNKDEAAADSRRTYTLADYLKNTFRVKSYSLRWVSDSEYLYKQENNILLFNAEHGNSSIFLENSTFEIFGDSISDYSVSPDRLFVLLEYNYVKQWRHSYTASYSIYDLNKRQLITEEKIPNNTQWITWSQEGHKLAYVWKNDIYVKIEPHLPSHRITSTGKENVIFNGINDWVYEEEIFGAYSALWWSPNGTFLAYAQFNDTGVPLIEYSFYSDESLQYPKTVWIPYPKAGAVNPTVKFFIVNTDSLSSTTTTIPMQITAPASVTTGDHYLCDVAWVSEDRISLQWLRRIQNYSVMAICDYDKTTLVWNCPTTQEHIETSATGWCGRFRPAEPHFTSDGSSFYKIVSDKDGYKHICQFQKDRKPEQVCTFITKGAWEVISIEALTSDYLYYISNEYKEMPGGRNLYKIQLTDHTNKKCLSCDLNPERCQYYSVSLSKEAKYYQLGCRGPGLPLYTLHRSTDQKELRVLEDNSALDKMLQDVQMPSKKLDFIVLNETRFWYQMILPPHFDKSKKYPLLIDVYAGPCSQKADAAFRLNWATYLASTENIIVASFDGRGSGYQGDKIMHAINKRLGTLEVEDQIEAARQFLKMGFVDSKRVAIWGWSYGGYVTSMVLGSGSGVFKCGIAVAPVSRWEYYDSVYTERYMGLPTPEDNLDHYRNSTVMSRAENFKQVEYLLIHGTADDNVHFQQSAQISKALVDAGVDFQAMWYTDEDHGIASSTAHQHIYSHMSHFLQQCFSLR
Dipeptidyl peptidase 9, sequence (Q86TI2 whole entry): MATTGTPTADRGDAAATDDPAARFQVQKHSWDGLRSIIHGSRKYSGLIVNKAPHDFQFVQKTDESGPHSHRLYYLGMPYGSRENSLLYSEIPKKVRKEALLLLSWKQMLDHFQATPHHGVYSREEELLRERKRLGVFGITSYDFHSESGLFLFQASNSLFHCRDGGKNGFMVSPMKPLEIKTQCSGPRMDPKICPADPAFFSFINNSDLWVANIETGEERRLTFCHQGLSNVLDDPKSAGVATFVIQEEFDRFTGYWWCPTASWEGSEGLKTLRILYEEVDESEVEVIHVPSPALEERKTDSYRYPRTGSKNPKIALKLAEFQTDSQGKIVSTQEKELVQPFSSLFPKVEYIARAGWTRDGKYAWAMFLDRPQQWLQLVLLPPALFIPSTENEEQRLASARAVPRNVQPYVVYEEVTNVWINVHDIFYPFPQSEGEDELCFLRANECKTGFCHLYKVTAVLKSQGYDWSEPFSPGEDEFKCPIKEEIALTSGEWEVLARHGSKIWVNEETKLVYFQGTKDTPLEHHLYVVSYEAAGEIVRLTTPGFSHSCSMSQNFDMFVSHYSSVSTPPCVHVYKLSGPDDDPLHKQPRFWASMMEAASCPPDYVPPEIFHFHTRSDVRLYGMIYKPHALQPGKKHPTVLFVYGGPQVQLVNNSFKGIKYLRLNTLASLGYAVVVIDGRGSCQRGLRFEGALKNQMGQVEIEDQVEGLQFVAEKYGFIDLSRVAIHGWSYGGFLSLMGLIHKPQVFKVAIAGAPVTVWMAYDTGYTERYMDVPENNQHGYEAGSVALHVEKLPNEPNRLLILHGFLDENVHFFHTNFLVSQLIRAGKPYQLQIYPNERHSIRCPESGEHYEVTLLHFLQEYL
Dipeptidyl peptidase 4, sequence (P27487 whole entry): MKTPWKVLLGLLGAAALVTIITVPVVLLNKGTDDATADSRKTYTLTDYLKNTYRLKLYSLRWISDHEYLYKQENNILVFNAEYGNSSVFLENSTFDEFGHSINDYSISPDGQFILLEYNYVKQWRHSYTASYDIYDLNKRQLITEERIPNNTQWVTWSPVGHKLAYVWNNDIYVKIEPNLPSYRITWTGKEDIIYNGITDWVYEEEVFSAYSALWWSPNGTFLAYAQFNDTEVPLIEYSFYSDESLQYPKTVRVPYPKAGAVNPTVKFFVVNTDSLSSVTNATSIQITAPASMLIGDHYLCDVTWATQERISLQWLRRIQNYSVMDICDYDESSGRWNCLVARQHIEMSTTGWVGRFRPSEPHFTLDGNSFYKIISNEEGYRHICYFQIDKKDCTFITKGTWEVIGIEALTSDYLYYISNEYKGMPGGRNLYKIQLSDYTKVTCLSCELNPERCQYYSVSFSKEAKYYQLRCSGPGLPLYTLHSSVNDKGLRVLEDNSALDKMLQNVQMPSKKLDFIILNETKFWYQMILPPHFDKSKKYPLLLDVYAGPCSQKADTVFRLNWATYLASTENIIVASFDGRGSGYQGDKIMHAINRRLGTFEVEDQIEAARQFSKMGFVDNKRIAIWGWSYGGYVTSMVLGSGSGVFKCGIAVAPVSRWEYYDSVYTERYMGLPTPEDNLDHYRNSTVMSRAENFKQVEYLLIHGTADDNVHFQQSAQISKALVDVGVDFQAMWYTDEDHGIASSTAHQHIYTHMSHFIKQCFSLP

CC#CCn1c(N2CCC[C@@H](N)C2)cc(=O)n(Cc2cccc(C(=O)OC)c2Br)c1=O
IC50 [1]: > 100 µM | IC50 [2]: > 100 µM

CC#CCn1c(N2CCC[C@@H](N)C2)cc(=O)n(Cc2cccc(C(=O)OC)c2F)c1=O
IC50 [1]: > 100 µM | IC50 [2]: > 100 µM

CC#CCn1c(N2CCC[C@@H](N)C2)cc(=O)n(Cc2cccc(C(=O)O)c2Br)c1=O
IC50 [3]: > 1 µM

Cn1c(=O)cc(N2CCC[C@@H](N)C2)n(Cc2ccccc2C#N)c1=O [ALOGLIPTIN]
Activity [4]: 12.4% | Activity [5]: 16.7% | inhibition [6]: 45% | Activity [7]: 40.1%

CC#CCn1c(N2CCC[C@@H](N)C2)cc(=O)n(Cc2cc(C(=O)OC)ccc2Cl)c1=O
inhibition [8]: 90% | remaining at 1 h, 0.1 µM [9]: 34.4% | AUC(0-inf) [10]: 26800 ng·h/mL | Tmax [11]: 22.8 min | remaining at 2 h, 1 µM [12]: 64.1% | Cmax [13]: 3190 ng/mL | IC50 [1]: > 100 µM | half-life [14]: 146 min | CL/F [15]: 9.17 mL/min/kg | IC50 [2]: > 100 µM | viability at 48 h [16]: > 95% | inhibition [17]: > 70%

CC#CCn1c(N2CCC[C@@H](N)C2)cc(=O)n(Cc2cccc(C(=O)O)c2F)c1=O
IC50 [3]: > 1 µM

CC#CCn1c(N2CCC[C@@H](N)C2)cc(=O)n(Cc2cc(Br)cc(C(=O)O)c2)c1=O
IC50 [1]: > 100 µM | IC50 [2]: > 100 µM

CC#CCn1c(N2CCC[C@@H](N)C2)cc(=O)n(Cc2cc(C(=O)O)ccc2Cl)c1=O
Cmax [18]: 25700 ng/mL | half-life [19]: 54.6 min | CL [20]: 64.8 mL/min/kg | remaining at 1 h, 0.1 µM [9]: 106% | remaining at 2 h, 1 µM [12]: 103% | IC50 [1]: > 100 µM | AUC [21]: 8272.25 ng·h/mL | IC50 [2]: > 100 µM | viability at 48 h [16]: > 95%

COc1cccc2c1C(=O)c1c(O)c3c(c(O)c1C2=O)C[C@@](O)(C(=O)CO)C[C@@H]3O[C@H]1C[C@H](N)[C@H](O)[C@H](C)O1 [DOXORUBICIN]
viability at 48 h, 20 µM [22]: 25%

CC#CCn1c(N2CCC[C@@H](N)C2)cc(=O)n(Cc2cc(Br)cc(C(=O)OC)c2)c1=O
IC50 [1]: > 100 µM | IC50 [2]: > 100 µM
